From PubChem BioAssay AID623916 (The Scripps Research Institute Molecular Screening Center, 2012)
The source made the active and inactive calls.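 How the source made its calls: active means recipient E. coli survival below 80% of the solvent-only control; inactive means survival at 80% of control or higher.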

tested on: E. coli V66 viability, colony formation, 1.5 h; test: E. coli V66 viability reduction, late-stage follow-up, cytotoxicity control for AddAB inhibitor project, colony formation, single concentration, Hfr recombination (AID 623916); settings: at 100 µM
Outline: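 Assay system: E. coli strain V66 recipients; buffer or medium: LB broth during compound pre-growth; also added: Hfr donor strain V1306 (HfrH), donor to recipient 1:10; compound dosing: single nominal 100 µM compound, present during pre-growth and mating; incubation: 1 h compound pre-growth plus 30 min mating, 1.5 h total; measured by: colony formation on non-selective plates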

SMILES	outcome
CCn1cc(C(=O)O)c(=O)c2cnc(N3CCN(C(=S)Nc4ccccc4)CC3)nc21	inactive
CCn1cc(C(=O)O)c(=O)c2cnc(N3CCN(C(=S)Nc4ccccc4F)CC3)nc21	inactive
N#Cc1c(NC(=O)c2ccccc2C(=O)O)sc2c1CCCC2	inactive
CCn1cc(C(=O)O)c(=O)c2cnc(N3CCN(C(=S)Nc4ccc(Cl)cc4)CC3)nc21	inactive
N#Cc1c(NC(=O)c2cnccn2)sc2c1CCCC2	inactive
CCn1cc(C(=O)O)c(=O)c2cnc(N3CCN(C(=S)NC4CC5CCC4C5)CC3)nc21 (centres undefined)	inactive
CCn1cc(C(=O)O)c(=O)c2cnc(N3CCN(C(=S)Nc4ccc5c(c4)OCCO5)CC3)nc21	inactive
O=C(Nc1cccc(NC(=O)c2ccccc2Cl)c1)c1ccc([N+](=O)[O-])o1	inactive
Nc1c(NC(=O)c2ccc([N+](=O)[O-])o2)sc2c1CCCC2	inactive
CCn1cc(C(=O)O)c(=O)c2cnc(N3CCN(C(=S)NCc4ccccc4)CC3)nc21	inactive
CCn1cc(C(=O)O)c(=O)c2cnc(N3CCN(C(=S)NC(=O)c4ccccc4Cl)CC3)nc21	inactive
CCn1cc(C(=O)O)c(=O)c2cnc(N3CCN(C(=S)NC(=O)c4cccc(C)c4)CC3)nc21	inactive
N#Cc1c(NC(=O)c2ccccc2)sc2c1CCC2	inactive
CCn1cc(C(=O)O)c(=O)c2cnc(N3CCN(C(=S)Nc4ccc(F)cc4)CC3)nc21	inactive
CCn1cc(C(=O)O)c(=O)c2cc(F)c(N3CCN(C(=S)Nc4cccc(C(F)(F)F)c4)CC3)cc21	active
CCn1cc(C(=O)O)c(=O)c2cnc(N3CCN(C(=O)Nc4ccccc4)CC3)nc21	inactive
N#Cc1c(NC(=O)c2ccc(-c3ccccc3[N+](=O)[O-])o2)sc2c1CCCC2	inactive
O=C(OCC(=O)c1cccs1)c1ccc([N+](=O)[O-])o1	inactive
CCn1cc(C(=O)O)c(=O)c2cnc(N3CCNCC3)nc21	inactive
CC(=O)Nc1ccc2nc(NC(=O)c3ccc([N+](=O)[O-])o3)sc2c1	inactive
O=C(Nc1ncccn1)c1ccc([N+](=O)[O-])o1	inactive
N#Cc1c(NC(=O)C2CC=CCC2C(=O)O)sc2c1CCC2 (centres undefined)	inactive
Cc1ccc(C(=O)Nc2sc3c(c2C#N)CCC3)o1	inactive
N#Cc1c(NC(=O)c2ccc([N+](=O)[O-])o2)sc2c1CCCC2	inactive
CCn1cc(C(=O)O)c(=O)c2cnc(N3CCN(C(=S)Nc4ccccc4C)CC3)nc21	inactive

SMILES	outcome
Cc1sc(NC(=O)c2ccc(Br)o2)c(C#N)c1C	inactive
N#Cc1c(NC(=O)c2cccc(F)c2)sc2c1CCCC2	inactive
CCn1cc(C(=O)O)c(=O)c2cnc(N3CCN(C(=S)Nc4ccc5c(c4)OCO5)CC3)nc21	inactive
CCn1cc(C(=O)O)c(=O)c2cnc(N3CCN(C(=S)NC)CC3)nc21	inactive
CCn1cc(C(=O)O)c(=O)c2cnc(N3CCN(C(=S)NC(C)c4ccccc4)CC3)nc21 (centres undefined)	inactive
CCn1cc(C(=O)O)c(=O)c2cnc(N3CCN(C(=S)Nc4ccccc4C(F)(F)F)CC3)nc21	inactive
CCn1cc(C(=O)O)c(=O)c2cnc(N3CCN(C(=S)NC(=O)c4cccnc4)CC3)nc21	inactive
N#Cc1c(NC(=O)c2ccc([N+](=O)[O-])o2)sc2c1CCC2	inactive
CCn1cc(C(=O)O)c(=O)c2cnc(N3CCN(C(=S)Nc4cccc(C(F)(F)F)c4)CC3)nc21	inactive
N#Cc1c(NC(=O)c2ccco2)sc2c1CCC2	inactive
Cc1ccc2nc(/C(C#N)=C\c3ccc([N+](=O)[O-])o3)[nH]c2c1	inactive
CC1(C)Cc2c(sc(NC(=O)c3ccco3)c2C#N)CO1	inactive
CC1CCc2c(sc(NC(=O)c3ccc([N+](=O)[O-])o3)c2C#N)C1 (centres undefined)	inactive
O=C(NCc1cccnc1)c1ccc([N+](=O)[O-])o1	inactive
Cc1cccnc1NC(=O)c1ccc([N+](=O)[O-])o1	inactive
CCn1cc(C(=O)O)c(=O)c2cnc(N3CCN(C(=S)Nc4ccccc4OC)CC3)nc21	inactive
C=CCNC(=S)N1CCN(c2ncc3c(=O)c(C(=O)O)cn(CC)c3n2)CC1	inactive
CCn1cc(C(=O)O)c(=O)c2cnc(N3CCN(C(=S)NC(=O)c4ccco4)CC3)nc21	inactive
NC(=O)c1ccsc1NC(=O)COC(=O)c1ccc([N+](=O)[O-])o1	inactive
C=CCn1c(Sc2ncc([N+](=O)[O-])s2)n[nH]c1=O	inactive
CC1CCc2c(sc(NC(=O)c3ccc([N+](=O)[O-])o3)c2N)C1 (centres undefined)	inactive
CCn1cc(C(=O)O)c(=O)c2cnc(N3CCN(C(=S)Nc4ccccc4Cl)CC3)nc21	inactive
Cc1ccc(C(=O)Nc2sc3c(c2C#N)CCCCC3)o1	inactive
O=C(Nc1ccc(N2CCOCC2)cc1)c1ccc([N+](=O)[O-])o1	inactive
